Square brackets hold non-standard residues; d marks the D form. Peptide text beside a SMILES is read from it. * marks the point of attachment. X4 = CC[C@H](C)[C@@H](OC(=O)[C@H](Cc1ccccc1)N(C)C)C(=O)*; X1 = CC[C@H](C)[C@@H](OC(=O)/C=C/c1ccccc1)C(=O)*; X3 = CC[C@H](C)[C@@H](OC(=O)/C=C\c1ccccc1)C(=O)*; X5 = CC[C@H](C)[C@@H](OC(=O)C#Cc1ccccc1)C(=O)*; X2 = CC[C@H](C)[C@@H](OC(=O)CCc1ccccc1)C(=O)*; Hmp(2R,3S) = CC[C@H](C)[C@@H](O)C(=O)O; dNMeF = CN[C@H](Cc1ccccc1)C(=O)O; NMeL = CN[C@@H](CC(C)C)C(=O)O; dHiv = CC(C)[C@@H](O)C(=O)O
What was measured:
[1] = system: CXCR7, CCR10, OXTR, SSTR3, and TACR2; assay: GPCR secondary screen, dose-response against the five hits; assay type: cell-based; details: up to 20 μM
Summary of the method: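 Secondary β-arrestin (PathHunter) screen on the five receptors, run in agonist and antagonist modes. Dosing was 10 points by 3-fold serial dilution from 20 μM, in duplicate, with 1% vehicle. Chemiluminescent β-galactosidase read after 1 h detection at RT.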

[2] = system: MDA-MB-231 breast cancer cells; assay: MTT cell viability assay in MDA-MB-231 cells; assay type: cell-based; details: MDA-MB-231, 48 h; for cytotoxicity: MTT, up to 100 μM
Summary of the method: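 MDA-MB-231 cells kept in DMEM with 10% FBS were seeded at 10,000 cells/well. After 24 h they were exposed to graded test compound or DMSO solvent control for 48 h. Viability was measured by MTT.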

CCR10 = target: T1, CCR10 (Homo sapiens, UniProt P46092); assay: PathHunter β-Arrestin GPCR assay, antagonist mode; assay type: cell-based; details: dose-response starting at 20 μM, duplicate
T1 sequence (P46092 1-362): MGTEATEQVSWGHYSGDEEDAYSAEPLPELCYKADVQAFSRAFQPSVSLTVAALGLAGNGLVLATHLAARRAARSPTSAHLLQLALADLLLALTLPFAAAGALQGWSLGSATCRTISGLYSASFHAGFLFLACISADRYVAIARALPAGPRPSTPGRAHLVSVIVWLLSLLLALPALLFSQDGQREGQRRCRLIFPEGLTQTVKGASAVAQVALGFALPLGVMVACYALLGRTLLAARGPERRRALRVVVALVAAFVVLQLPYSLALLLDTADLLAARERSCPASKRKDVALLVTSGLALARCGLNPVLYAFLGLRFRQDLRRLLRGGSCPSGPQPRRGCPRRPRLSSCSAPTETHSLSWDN

OXTR = target: T2, OXTR (Homo sapiens, UniProt P30559); assay: PathHunter β-Arrestin GPCR assay, antagonist mode; assay type: cell-based; details: dose-response starting at 20 μM, duplicate
T2 sequence (P30559 1-389): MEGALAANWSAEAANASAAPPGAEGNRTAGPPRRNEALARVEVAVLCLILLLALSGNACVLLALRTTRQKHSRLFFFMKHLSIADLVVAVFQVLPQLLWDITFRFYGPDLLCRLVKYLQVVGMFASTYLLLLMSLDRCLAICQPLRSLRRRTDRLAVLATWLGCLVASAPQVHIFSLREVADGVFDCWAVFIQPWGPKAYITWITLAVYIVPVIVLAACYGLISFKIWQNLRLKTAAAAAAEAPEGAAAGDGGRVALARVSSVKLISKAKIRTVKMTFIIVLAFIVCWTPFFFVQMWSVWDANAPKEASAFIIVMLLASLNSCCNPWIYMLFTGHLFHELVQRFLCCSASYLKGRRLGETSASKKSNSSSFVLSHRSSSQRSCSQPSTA

SSTR3 = SSTR3 (Homo sapiens, UniProt P32745); assay: PathHunter β-Arrestin GPCR assay, antagonist mode; assay type: cell-based; details: dose-response starting at 20 μM, duplicate
SSTR3, sequence (P32745 whole entry): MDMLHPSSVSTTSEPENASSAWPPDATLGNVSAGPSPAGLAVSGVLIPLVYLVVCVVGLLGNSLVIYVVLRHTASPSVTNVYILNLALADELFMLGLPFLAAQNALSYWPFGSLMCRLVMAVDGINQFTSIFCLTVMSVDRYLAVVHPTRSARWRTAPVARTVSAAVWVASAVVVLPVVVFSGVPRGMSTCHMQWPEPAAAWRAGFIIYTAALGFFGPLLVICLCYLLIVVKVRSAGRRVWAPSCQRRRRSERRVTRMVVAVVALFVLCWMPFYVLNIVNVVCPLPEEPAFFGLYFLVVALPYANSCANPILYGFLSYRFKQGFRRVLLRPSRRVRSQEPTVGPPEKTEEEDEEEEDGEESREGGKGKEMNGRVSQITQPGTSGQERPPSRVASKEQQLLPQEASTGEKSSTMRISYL

plasma kallikrein = details: read-out: Ki plasma kallikrein; cited from earlier work
[3] = system: MDA-MB-468 breast cancer cells; assay: Transwell migration assay, MDA-MB-468 cells; assay type: cell-based; details: 48 h
Summary of the method: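 5000 MDA-MB-468 cells in DMEM with 10% FBS were treated with graded test compound or solvent control. They were seeded into 8 μm pore PET transwell inserts, with the same compound concentration in complete medium on the other side. After 48 h at 37 °C, 5% CO2, non-migrated cells were swabbed off, and migrated cells were crystal violet-stained and counted microscopically. Triplicate.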

[4] = target: KLK7 (substrates desmoglein-2 and E-cadherin) (Homo sapiens, UniProt P49862); assay: Cleavage of KLK7 downstream substrates, biochemical assay; details: 10 μM
KLK7 (substrates desmoglein-2 and E-cadherin), sequence (P49862 30-253): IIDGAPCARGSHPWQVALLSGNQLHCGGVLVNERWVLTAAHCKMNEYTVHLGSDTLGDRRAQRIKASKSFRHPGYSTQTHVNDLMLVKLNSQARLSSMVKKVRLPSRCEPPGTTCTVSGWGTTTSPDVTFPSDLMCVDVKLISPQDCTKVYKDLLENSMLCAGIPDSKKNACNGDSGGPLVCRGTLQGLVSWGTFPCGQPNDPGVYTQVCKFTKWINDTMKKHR

Kallikrein 7 (KLK7) = Kallikrein 7 (KLK7) (Homo sapiens, UniProt P49862); assay: Protease inhibition assay, fluorescent peptide substrate; assay type: biochemical
Kallikrein 7 (KLK7), sequence (P49862 30-253): as above

[5] = system: MDA-MB-468 breast cancer cells; assay: Dsg-2 shedding in MDA-MB-468 cells; assay type: cell-based
[6] = system: panel of 241 GPCR targets; assay: GPCR profiling, gpcrMAX and orphanMAX panels; assay type: cell-based; details: 10 μM; hit = > 50% activity or inhibition
Summary of the method: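 PathHunter β-arrestin enzyme fragment complementation in HEK293, CHO or U2OS lines stably expressing ProLink-tagged GPCR and EA-tagged β-arrestin. Test compound was 10 μM, one also at 20 μM; vehicle 1% final. Agonist mode: 90 or 180 min at 37 °C or RT. Chemiluminescence read after 1 h detection reagent. % activity/inhibition taken versus vehicle and control ligand.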

MDA-MB-231 cells [7] = assay: Transwell migration assay, MDA-MB-231 cells; assay type: cell-based; details: 10 μM, 48 h
Summary of the method: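 Transwell inserts with 8 μm pore PET membrane; MDA-MB-231 cells were exposed to test compound or solvent control. After incubation, non-migrated cells were wiped off, and migrated cells were crystal violet-stained and counted under a microscope.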

MDA-MB-231 cells [8] = assay: CCL27-induced proliferation of MDA-MB-231 cells; assay type: cell-based; details: serum deprived conditions, 48 h
Summary of the method: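 MDA-MB-231 cells (10,000/well) were seeded in serum-free DMEM for 24 h. For the CCL27 response, cells got graded CCL27 for 48 h. For inhibition, cells were pretreated with test compound for 2 h, then given CCL27 (1 μg/mL final) and incubated 48 h. Viability was read by MTT against solvent control. Mean ± SD, n = 3, two-tailed unpaired t test.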

COC(=O)[C@@H]1CCCN1C(=O)[C@@H](Cc1ccccc1)N(C)C(=O)[C@H](C)NC(=O)[C@H](CC(C)C)N(C)C(=O)CNC(=O)[C@@H]1CCCN1C(=O)[C@H](O)C(C)C [Compound 2, brintonamide B] (H-[dHiv]PG[NMeL]A[dNMeF]P-OMe)
activity against the tested GPCR targets [1]: did not show any activity | cytotoxicity [2]: did not show any cytotoxicity

CC[C@H](C)[C@@H](OC(=O)[C@H](Cc1ccccc1)N(C)C)C(=O)N1CCC[C@H]1C(=O)NCC(=O)N(C)[C@@H](CC(C)C)C(=O)N[C@@H](C)C(=O)N(C)[C@H](Cc1ccccc1)C(=O)N1CCC[C@H]1C(=O)OC [Compound 3, brintonamide C] (X4-PG[NMeL]A[dNMeF]P-OMe)
IC50 antagonist CCR10 (CCR10): did not show any activity | IC50 antagonist OXTR (OXTR): did not show any activity

CC[C@H](C)[C@@H](OC(=O)C#Cc1ccccc1)C(=O)N1CCC[C@H]1C(=O)NCC(=O)N(C)[C@@H](CC(C)C)C(=O)N[C@@H](C)C(=O)N(C)[C@H](Cc1ccccc1)C(=O)N1CCC[C@H]1C(=O)OC [Compound 7, dihydro-brintonamide D/E] (X5-PG[NMeL]A[dNMeF]P-OMe)
activity against the tested GPCR targets [1]: did not exhibit any activity

CC[C@H](C)[C@@H](OC(=O)CCc1ccccc1)C(=O)N1CCC[C@H]1C(=O)NCC(=O)N(C)[C@@H](CC(C)C)C(=O)N[C@@H](C)C(=O)N(C)[C@H](Cc1ccccc1)C(=O)N1CCC[C@H]1C(=O)OC [Compound 6, dehydro-brintonamide D/E] (X2-PG[NMeL]A[dNMeF]P-OMe)
IC50 antagonist SSTR3 (SSTR3): inactive

CC[C@H](C)[C@@H](OC(=O)/C=C\c1ccccc1)C(=O)N1CCC[C@H]1C(=O)NCC(=O)N(C)[C@@H](CC(C)C)C(=O)N[C@@H](C)C(=O)N(C)[C@H](Cc1ccccc1)C(=O)N1CCC[C@H]1C(=O)OC [Compound 5, brintonamide E] (X3-PG[NMeL]A[dNMeF]P-OMe)
IC50 antagonist SSTR3 (SSTR3): inactive

Ecallantide
Ki (plasma kallikrein): 0.025 nM

CC[C@H](C)[C@@H](OC(=O)/C=C/c1ccccc1)C(=O)N1CCC[C@H]1C(=O)NCC(=O)N(C)[C@@H](CC(C)C)C(=O)N[C@@H](C)C(=O)N(C)[C@H](Cc1ccccc1)C(=O)N1CCC[C@H]1C(=O)OC [Compound 4, brintonamide D] (X1-PG[NMeL]A[dNMeF]P-OMe)
activity against the tested GPCR targets [1]: active against all five tested GPCR targets | cytotoxic effects ([2]; up to 10 μM (Figure 6B)): no cytotoxic effects | migration of MDA-MB-468 cells [3]: inhibiting the migration | cleavage of KLK7 downstream substrates desmoglein-2 and E-cadherin [4]: partially inhibited | IC50 antagonist CCR10 (CCR10): submicromolar activity | IC50 (Kallikrein 7 (KLK7)): ~20 µM | Dsg-2 shedding [5]: unable to decrease Dsg-2 shedding

CC[C@H](C)[C@@H](O)C(=O)N1CCC[C@H]1C(=O)NCC(=O)N(C)[C@@H](CC(C)C)C(=O)N[C@@H](C)C(=O)N(C)[C@H](Cc1ccccc1)C(=O)N1CCC[C@H]1C(=O)OC [Compound 1, brintonamide A] ({Hmp(2R,3S)}-PG[NMeL]A[dNMeF]P-OMe)
activity against the tested GPCR targets [1]: did not show any activity | cytotoxicity [2]: did not show any cytotoxicity | hits in GPCR profiling [6]: did not show any hits | IC50 (Kallikrein 7 (KLK7)): ~20 µM | inhibition of migration (MDA-MB-231 cells [7]): inactive

B1: CCL27: C-C motif chemokine ligand 27, ligand of CCR10 (protein, UniProt Q9Y4X3 25-112, looked up)
C-C motif chemokine 27: FLLPPSTACCTQLYRKPLSDKLLRKVIQVELQEADGDCHLQAFVLHLAQRSICIHPQNPSLSQWFEHQERKLHGTLPKLNFGMLRKMG
cell proliferation in response to CCL27 stimulation (MDA-MB-231 cells [8]): increased in a dose-dependent manner
